Reference: ChEMBL document CHEMBL4270664 (J Med Chem, 2018)

Tests used:
[1] = Clearance in mouse at 3 mg/kg, iv; format: ADME, organism-based; details: in vivo
Method in brief: (§1)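 Mice were dosed at 3 mg/kg intravenously, with plasma sampled at 6 time points and n = 2 mice per time point.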

[2] = Cmax in mouse at 3 mg/kg, iv; format: ADME, organism-based; set-up: dose 3 mg/kg, route intravenous; details: in vivo; method in brief: as §1
[3] = Half life in mouse at 3 mg/kg, iv; format: ADME, organism-based; details: in vivo; method in brief: as §1
[4] = AUClast in mouse at 3 mg/kg, iv; format: ADME, organism-based; set-up: dose 3 mg/kg, time 0 - last, route intravenous; details: in vivo; method in brief: as §1
[5] = biological target: T1, Tyrosine-protein kinase Mer (Homo sapiens) (UniProt Q12866); details: 100 nM
T1 sequence (whole entry): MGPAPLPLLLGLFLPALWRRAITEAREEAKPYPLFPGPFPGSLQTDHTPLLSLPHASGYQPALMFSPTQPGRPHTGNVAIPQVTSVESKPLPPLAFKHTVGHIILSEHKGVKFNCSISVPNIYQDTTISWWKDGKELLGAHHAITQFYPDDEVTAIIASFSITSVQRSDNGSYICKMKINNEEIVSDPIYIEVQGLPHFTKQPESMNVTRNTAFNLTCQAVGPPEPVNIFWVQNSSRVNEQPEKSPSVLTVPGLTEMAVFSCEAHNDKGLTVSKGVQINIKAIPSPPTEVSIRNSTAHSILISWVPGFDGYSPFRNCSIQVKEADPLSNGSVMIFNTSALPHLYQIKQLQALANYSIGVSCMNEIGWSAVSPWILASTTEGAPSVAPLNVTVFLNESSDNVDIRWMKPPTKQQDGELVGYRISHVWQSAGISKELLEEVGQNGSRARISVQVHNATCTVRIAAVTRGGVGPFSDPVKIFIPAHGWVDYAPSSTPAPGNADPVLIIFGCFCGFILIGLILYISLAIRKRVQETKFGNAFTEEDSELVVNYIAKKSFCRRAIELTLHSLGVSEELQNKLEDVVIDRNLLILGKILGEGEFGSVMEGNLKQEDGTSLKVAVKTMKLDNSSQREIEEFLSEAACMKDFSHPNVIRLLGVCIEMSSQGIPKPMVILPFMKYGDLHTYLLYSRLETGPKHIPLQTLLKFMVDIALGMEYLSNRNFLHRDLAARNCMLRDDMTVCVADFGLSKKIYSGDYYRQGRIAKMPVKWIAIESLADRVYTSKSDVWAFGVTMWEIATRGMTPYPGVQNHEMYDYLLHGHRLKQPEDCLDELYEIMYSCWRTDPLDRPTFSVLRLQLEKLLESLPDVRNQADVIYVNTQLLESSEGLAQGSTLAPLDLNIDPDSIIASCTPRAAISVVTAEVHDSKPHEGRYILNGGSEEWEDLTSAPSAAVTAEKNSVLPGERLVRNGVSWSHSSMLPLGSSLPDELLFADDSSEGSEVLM

[6] = Half life in NSG mouse xenografted with human 697 cells at 30 mg/kg, ip administered as single dose; format: ADME, organism-based; details: in vivo
[7] = Oral bioavailability in mouse at 3 mg/kg; format: ADME, organism-based; details: in vivo
Method in brief: (§2)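 Mice were dosed at 3 mg/kg by oral or intraperitoneal route in an extended PK study. Oral bioavailability was derived against the iv route.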

[8] = Tmax in NSG mouse xenografted with human 697 cells at 30 mg/kg, ip administered as single dose; format: ADME, organism-based; details: in vivo
[9] = biological target: Mast/stem cell growth factor receptor Kit (Homo sapiens, UniProt P10721); experiment: Inhibition of N-terminal GST-tagged human KIT cytoplasmic domain (544 to 976 end residues) expressed in baculovirus expression system using fluorecence-labeled substrate by MCE assay
[10] = Half life in mouse at 3 mg/kg, ip; format: ADME, organism-based; details: in vivo; method in brief: as §2
[11] = biological target: High affinity nerve growth factor receptor (Homo sapiens, UniProt P04629); experiment: Inhibition of N-terminal GST-tagged human TRKA cytoplasmic domain (436 to 790 end residues) expressed in baculovirus expression system using fluorecence-labeled substrate by MCE assay
[12] = biological target: STE20-like serine/threonine-protein kinase (Homo sapiens, UniProt Q9H2G2); experiment: Inhibition of N-terminal GST-tagged full length human SLK (1 to 1152 end residues) expressed in baculovirus expression system using fluorecence-labeled substrate by MCE assay
[13] = biological target: T2, NUAK family SNF1-like kinase 1 (Homo sapiens, UniProt O60285); experiment: Inhibition of N-terminal GST-tagged full length human NuaK1 (1 to 661 end residues) expressed in baculovirus expression system using fluorecence-labeled substrate by MCE assay
T2 sequence (O60285 whole entry): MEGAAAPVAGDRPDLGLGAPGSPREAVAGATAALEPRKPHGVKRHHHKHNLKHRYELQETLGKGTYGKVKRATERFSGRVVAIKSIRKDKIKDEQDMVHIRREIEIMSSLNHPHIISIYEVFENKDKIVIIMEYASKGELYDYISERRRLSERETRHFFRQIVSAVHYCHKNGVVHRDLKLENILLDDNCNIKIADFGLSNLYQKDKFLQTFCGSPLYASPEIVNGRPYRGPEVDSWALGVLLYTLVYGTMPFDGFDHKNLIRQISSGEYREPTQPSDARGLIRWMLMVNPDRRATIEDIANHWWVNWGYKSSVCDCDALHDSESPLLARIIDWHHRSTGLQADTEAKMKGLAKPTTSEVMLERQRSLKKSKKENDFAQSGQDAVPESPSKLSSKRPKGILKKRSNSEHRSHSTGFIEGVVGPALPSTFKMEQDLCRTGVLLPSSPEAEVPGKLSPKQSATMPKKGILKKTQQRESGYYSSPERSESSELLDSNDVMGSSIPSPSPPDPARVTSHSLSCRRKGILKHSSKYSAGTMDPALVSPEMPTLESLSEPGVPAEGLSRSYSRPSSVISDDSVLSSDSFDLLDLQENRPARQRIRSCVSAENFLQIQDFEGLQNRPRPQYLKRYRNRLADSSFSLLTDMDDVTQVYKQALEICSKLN

[14] = Cmax in mouse at 3 mg/kg, po; format: ADME, organism-based; set-up: dose 3 mg/kg, route oral; details: in vivo; method in brief: as §2
[15] = biological target: Serine/threonine-protein kinase SIK2 (Homo sapiens, UniProt Q9H0K1); experiment: Inhibition of N-terminal GST-tagged full length human QIK (1 to 926 end residues) expressed in baculovirus expression system using fluorecence-labeled substrate by MCE assay
[16] = Cmax in mouse at 3 mg/kg, ip; format: ADME, organism-based; set-up: dose 3 mg/kg, route intraperitoneal; details: in vivo; method in brief: as §2
Mus musculus = species: Mus musculus; experiment: animal or person; details: Mus musculus, 697, ip, 10 min, read-out: INH
[17] = biological target: NT-3 growth factor receptor (Homo sapiens, UniProt Q16288); experiment: Inhibition of N-terminal GST-tagged human TRKC cytoplasmic domain (456 to 825 end residues) expressed in baculovirus expression system using fluorecence-labeled substrate by MCE assay
NT-3 growth factor receptor, sequence (Q16288 whole entry, the tested form may be a part): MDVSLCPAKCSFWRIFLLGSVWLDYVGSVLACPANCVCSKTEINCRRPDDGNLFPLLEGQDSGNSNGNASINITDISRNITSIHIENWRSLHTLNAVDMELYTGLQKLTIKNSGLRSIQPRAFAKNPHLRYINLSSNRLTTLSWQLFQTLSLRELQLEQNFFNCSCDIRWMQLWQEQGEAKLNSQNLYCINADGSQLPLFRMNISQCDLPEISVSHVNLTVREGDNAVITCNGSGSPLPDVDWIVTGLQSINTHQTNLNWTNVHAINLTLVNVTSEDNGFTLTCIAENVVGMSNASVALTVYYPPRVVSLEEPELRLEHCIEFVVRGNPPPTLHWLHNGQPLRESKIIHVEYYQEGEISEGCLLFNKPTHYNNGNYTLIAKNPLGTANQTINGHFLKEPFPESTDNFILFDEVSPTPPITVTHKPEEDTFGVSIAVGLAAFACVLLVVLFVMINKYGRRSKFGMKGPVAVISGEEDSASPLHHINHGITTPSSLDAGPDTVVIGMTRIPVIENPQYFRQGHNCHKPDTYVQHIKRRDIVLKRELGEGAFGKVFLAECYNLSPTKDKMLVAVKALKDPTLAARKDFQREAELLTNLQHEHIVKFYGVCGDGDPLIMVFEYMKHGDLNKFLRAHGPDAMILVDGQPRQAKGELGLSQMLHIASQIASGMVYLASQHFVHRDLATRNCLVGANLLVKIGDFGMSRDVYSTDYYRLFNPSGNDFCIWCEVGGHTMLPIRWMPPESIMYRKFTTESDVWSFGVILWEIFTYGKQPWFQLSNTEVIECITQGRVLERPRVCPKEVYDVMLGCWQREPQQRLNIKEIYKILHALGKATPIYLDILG

Mast/stem cell growth factor receptor Kit, sequence (P10721 whole entry, the tested form may be a part): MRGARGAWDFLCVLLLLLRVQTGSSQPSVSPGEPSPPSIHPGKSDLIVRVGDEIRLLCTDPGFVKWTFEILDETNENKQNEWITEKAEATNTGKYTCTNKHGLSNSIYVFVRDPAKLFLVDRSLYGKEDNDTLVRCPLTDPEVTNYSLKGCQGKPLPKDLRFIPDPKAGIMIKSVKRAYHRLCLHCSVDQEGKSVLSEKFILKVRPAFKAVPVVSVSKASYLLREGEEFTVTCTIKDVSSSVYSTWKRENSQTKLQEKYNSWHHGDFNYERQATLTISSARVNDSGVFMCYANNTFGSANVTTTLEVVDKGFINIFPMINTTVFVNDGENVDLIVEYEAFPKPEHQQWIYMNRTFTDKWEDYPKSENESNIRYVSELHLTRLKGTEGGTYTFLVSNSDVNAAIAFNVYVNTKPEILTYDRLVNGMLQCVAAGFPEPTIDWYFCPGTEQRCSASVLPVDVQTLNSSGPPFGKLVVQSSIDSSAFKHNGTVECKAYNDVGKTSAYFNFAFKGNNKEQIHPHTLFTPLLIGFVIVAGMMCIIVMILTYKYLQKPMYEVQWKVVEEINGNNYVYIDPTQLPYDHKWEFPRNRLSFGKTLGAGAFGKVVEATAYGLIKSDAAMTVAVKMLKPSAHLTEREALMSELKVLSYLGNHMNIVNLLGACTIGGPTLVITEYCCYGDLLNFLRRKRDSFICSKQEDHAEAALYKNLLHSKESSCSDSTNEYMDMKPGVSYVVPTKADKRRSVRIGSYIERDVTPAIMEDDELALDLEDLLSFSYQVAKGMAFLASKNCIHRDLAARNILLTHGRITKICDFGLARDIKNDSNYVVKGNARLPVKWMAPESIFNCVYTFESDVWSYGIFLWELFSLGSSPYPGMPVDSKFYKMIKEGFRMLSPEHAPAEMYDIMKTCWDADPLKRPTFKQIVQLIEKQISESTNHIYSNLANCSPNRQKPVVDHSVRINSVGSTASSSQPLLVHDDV
STE20-like serine/threonine-protein kinase, sequence (Q9H2G2 whole entry): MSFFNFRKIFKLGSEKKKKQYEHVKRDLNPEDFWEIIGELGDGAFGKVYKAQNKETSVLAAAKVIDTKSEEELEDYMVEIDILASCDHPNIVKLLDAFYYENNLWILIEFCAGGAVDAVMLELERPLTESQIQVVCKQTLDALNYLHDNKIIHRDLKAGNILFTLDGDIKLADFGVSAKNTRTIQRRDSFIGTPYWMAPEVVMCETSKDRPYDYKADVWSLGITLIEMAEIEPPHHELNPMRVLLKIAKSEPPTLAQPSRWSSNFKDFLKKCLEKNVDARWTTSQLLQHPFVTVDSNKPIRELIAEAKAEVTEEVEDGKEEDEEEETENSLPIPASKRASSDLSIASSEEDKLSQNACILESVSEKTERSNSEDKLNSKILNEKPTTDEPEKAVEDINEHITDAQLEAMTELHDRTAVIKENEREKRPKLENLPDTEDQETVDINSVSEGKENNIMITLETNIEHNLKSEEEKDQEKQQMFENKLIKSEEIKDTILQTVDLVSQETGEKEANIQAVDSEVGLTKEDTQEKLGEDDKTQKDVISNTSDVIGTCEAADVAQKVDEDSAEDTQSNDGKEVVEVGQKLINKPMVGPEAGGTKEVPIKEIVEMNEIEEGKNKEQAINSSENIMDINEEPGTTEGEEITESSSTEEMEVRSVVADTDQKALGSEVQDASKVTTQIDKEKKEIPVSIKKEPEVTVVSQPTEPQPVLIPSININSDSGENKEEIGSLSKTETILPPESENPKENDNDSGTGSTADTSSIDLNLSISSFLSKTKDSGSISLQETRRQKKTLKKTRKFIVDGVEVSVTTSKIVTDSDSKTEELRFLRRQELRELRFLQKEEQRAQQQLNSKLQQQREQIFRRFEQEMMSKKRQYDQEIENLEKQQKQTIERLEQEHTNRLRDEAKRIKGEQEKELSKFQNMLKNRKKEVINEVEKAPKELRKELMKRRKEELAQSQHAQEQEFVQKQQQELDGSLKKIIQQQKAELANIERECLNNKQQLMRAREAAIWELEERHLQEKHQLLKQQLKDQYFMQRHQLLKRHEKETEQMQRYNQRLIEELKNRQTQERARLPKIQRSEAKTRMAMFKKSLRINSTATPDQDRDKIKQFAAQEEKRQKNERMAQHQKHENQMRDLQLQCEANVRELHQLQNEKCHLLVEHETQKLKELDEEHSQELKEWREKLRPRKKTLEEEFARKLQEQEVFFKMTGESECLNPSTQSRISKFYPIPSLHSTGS
Serine/threonine-protein kinase SIK2, sequence (Q9H0K1 whole entry): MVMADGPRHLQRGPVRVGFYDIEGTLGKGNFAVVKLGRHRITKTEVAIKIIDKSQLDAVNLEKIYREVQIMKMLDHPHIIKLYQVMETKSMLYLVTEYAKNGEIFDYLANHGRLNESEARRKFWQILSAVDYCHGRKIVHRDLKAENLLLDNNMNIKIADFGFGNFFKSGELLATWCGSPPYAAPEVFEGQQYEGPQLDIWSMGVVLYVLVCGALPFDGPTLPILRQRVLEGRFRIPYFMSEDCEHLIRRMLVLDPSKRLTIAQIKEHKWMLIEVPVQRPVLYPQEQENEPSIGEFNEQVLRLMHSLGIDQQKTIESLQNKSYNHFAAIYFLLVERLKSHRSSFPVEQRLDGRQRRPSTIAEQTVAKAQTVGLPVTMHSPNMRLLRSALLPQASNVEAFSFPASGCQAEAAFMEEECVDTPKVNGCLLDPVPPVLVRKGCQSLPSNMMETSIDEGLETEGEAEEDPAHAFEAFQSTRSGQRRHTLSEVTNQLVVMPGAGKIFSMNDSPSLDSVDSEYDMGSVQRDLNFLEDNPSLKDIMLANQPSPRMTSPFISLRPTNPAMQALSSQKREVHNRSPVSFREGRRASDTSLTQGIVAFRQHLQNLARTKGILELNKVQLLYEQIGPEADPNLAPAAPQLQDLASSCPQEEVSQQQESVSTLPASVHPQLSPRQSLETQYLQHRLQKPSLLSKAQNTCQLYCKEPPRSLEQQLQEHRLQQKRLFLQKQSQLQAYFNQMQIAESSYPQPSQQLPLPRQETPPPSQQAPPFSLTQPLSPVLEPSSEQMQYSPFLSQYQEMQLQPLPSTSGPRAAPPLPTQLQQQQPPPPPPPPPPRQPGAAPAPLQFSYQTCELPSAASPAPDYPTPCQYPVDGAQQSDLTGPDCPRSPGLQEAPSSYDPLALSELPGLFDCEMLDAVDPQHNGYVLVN
High affinity nerve growth factor receptor, sequence (P04629 whole entry, the tested form may be a part): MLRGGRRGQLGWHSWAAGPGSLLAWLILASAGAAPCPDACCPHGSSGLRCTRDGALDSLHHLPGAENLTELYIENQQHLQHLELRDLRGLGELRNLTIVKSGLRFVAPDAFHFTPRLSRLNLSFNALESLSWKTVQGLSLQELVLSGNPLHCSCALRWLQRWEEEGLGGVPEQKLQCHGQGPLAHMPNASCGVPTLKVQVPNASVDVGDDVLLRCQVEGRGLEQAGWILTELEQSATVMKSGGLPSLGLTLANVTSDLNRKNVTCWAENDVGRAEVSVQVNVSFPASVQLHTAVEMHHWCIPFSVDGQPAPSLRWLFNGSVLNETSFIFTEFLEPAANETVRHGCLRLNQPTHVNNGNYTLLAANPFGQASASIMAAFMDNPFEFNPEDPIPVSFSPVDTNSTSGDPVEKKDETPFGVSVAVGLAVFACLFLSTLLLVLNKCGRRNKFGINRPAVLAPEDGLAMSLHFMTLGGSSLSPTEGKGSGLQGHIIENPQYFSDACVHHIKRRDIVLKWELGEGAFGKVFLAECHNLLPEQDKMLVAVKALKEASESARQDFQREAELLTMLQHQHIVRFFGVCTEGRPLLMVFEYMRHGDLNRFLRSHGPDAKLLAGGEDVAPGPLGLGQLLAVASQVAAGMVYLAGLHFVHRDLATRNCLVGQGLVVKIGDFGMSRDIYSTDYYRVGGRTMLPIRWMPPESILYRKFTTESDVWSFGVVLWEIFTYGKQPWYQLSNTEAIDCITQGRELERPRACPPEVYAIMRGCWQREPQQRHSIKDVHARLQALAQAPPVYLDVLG

Row | Compound | clearance [1] [mL/min/kg] | Cmax [2] [µM] | half-life [3] [h] | AUC(0-t) [4] [µM·h] | other results
1 | CCC[C@H](C)Nc1ncc2c(-c3ccnc(N4CCNCC4)c3)cn([C@H]3CC[C@H](O)CC3)c2n1 | 55 | 3.5 | 2.6 | 1.5 | 
2 | CCC[C@H](C)Nc1ncc2c(-c3cnn(C4CCNCC4)c3)cn([C@H]3CC[C@H](O)CC3)c2n1 | 32 | 13.8 | 2.1 | 2.8 | 
3 | CCC[C@H](C)Nc1ncc2c(-c3ccc(CN4C5CCC4CC5)cc3)cn([C@H]3CC[C@H](O)CC3)c2n1 | 302 | 0.1 | 1.8 | 0.28 | 
4 | CCC[C@H](C)Nc1ncc2c(-c3ccc(CN4CCOCC4)cc3)cn([C@H]3CC[C@H](O)CC3)c2n1 | 41 | 8.6 | 1.4 | 2.2 | 
5 | CCCCNc1ncc2c(-c3ccc(CN4CCN(C)CC4)cc3)cn([C@H]3CC[C@H](O)CC3)c2n1 |  |  |  |  | inhibition [5]: 100%
6 | CCC[C@H](C)Nc1ncc2c(-c3ccc(S(=O)(=O)N4CCN(C)CC4)cc3F)cn([C@H]3CC[C@H](O)CC3)c2n1 | 50 | 6.5 | 0.65 | 1.6 | 
7 | CCC[C@H](C)Nc1ncc2c(-c3ccc(CN4CCCN(C)CC4)cc3)cn([C@H]3CC[C@H](O)CC3)c2n1 | 29 | 5.2 | 3 | 2.7 | half-life [6]: 3 h; bioavailability [7]: 15%; Tmax [8]: 5 min; IC50 [9]: > 100 nM; half-life [10]: 1.43 h; IC50 [11]: 3.6 nM; IC50 [12]: 47 nM; IC50 [13]: > 100 nM; Cmax [14]: 0.061 µM; IC50 [15]: > 100 nM; Cmax [16]: 0.6 µM; inhibition at 30 mg/kg (Mus musculus): 75%; IC50 [17]: 8.4 nM
8 | CCC[C@H](C)Nc1ncc2c(-c3ccc(CNCCN(CC)CC)cc3)cn([C@H]3CC[C@H](O)CC3)c2n1 | 54 | 1.7 | 3.65 | 1.2 | 
